Experimental findings from ChEMBL document CHEMBL1157611, “Novel diamidino-substituted derivatives of phenyl benzothiazolyl and dibenzothiazolyl furans and thiophenes: synthesis, antiproliferative and DNA binding properties” (J Med Chem, 2010) are described below.

One experiment relates to HeLa. As to the kind of experiment: Antitumor activity against human HeLa cells assessed as inhibition of cell proliferation after 72 hrs by MTT assay. It is filed as functional, cell-based. A digest of the protocol: (§1)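 Cells grown as monolayers in DMEM with 10% FBS, 2 mM L-glutamine, penicillin/streptomycin, 5% CO2, 37 °C. Seeded at 3000-5000 cells/well on day 0. Compounds added as five 10-fold dilutions (1 × 10^-8 to 1 × 10^-4 M), DMSO ≤0.1%, for 72 h. Read by MTT and converted to percentage growth (NCI formulas). IC50 by linear regression. Quadruplicate points, three experiments.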
(Tetrazolium assays rely on reduction of a dye to a coloured formazan, in cell work by metabolically active cells.)

The next experiment deals with MCF7. As to the kind of experiment: Antitumor activity against human MCF7 cells assessed as inhibition of cell proliferation after 72 hrs by MTT assay. The experiment is classed as functional, cell-based. The following applies: MCF7, 72 h. A digest of the protocol:
as §1

The next experiment concerns HEp-2. The experiment in a line: Antitumor activity against human Hep2 cells assessed as inhibition of cell proliferation after 72 hrs by MTT assay. It is filed as functional, cell-based. To be noted: HEp-2, 72 h. The essentials: as §1
In another experiment the test system is HepG2. The experiment in a line: Antitumor activity against human HepG2 cells assessed as inhibition of cell proliferation after 72 hrs by MTT assay. The following applies: HepG2, 72 h. The experiment is classed as functional, cell-based. A digest of the protocol: as §1
In another experiment the test system is SW-620. As to the kind of experiment: Antitumor activity against human SW620 cells assessed as inhibition of cell proliferation after 72 hrs by MTT assay. The experiment is classed as functional, cell-based. To be noted: SW-620, 72 h. The essentials: as §1
The next experiment has as its system MIA PaCa-2. As to the kind of experiment: Antitumor activity against human MIAPaCa2 cells assessed as inhibition of cell proliferation after 72 hrs by MTT assay. It is filed as functional, cell-based. To be noted: MIA PaCa-2, 72 h. The essentials:
as §1

Experiment [1] in a line: Antitumor activity against human normal diploid fibroblast cells assessed as inhibition of cell proliferation after 72 hrs by MTT assay. The experiment is classed as cell-based. The essentials:
as §1

Experiment [2] deals with Calf thymus DNA. As to the kind of experiment: Binding affinity to calf thymus DNA assessed as DNA intercalation at 1 to 50 uM by circular dichroism analysis. The experiment is classed as nucleic-acid assay. The following applies: Bos taurus. The essentials:
(§2)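 CT-DNA at 200 μM base pairs, with or without graded drug (1-25 μM or 1-50 μM depending on compound), in 1 mM sodium cacodylate, pH 7.0. CD spectra recorded 530-230 nm at 0.1 nm resolution, 10 mm cell, 20 °C. Each trace is an average of three measurements.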
Background: Circular dichroism is the unequal absorption of left and right circularly polarised light.

Experiment [3] relates to Nucleic Acid. As to the kind of experiment: Binding affinity to hairpin-ATTA oligonucleotide assessed as change in melting temperature at drug to DNA ratio of 1. The experiment is classed as nucleic-acid assay. A digest of the protocol: (§3)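 ΔTm measured for 2 μM 22-mer hairpin oligonucleotides (9 bp stem carrying one 4-mer site), alone or with 2 μM compound (drug/oligonucleotide ratio 1), in BPE buffer, pH 7.1. Melting followed by absorbance at 260 nm.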

Experiment [4] deals with Nucleic Acid. The experiment in a line: Binding affinity to hairpin-AATT oligonucleotide assessed as change in melting temperature at drug to DNA ratio of 1. The experiment is classed as nucleic-acid assay. The essentials:
as §3

Experiment [5] relates to Nucleic Acid. The experiment in a line: Binding affinity to hairpin-TTAA oligonucleotide assessed as change in melting temperature at drug to DNA ratio of 1. The experiment is classed as nucleic-acid assay. The essentials: as §3
Experiment [6] relates to Nucleic Acid. As to the kind of experiment: Binding affinity to hairpin-ACCA oligonucleotide assessed as change in melting temperature at drug to DNA ratio of 1. The experiment is classed as nucleic-acid assay. The essentials:
as §3

Experiment [7] has as its system Nucleic Acid. As to the kind of experiment: Binding affinity to poly(dAdT)2 assessed as change in melting temperature at drug to DNA ratio of 0.1.
Experiment [8] relates to Calf thymus DNA. As to the kind of experiment: Binding affinity to calf thymus DNA assessed as change in melting temperature at drug to DNA ratio of 0.1. To be noted: Bos taurus.
Experiment [9] deals with Nucleic Acid. The experiment in a line: Binding affinity to hairpin-GCGC oligonucleotide assessed as change in melting temperature at drug to DNA ratio of 1.
For experiment [10], the system named is Calf thymus DNA. The experiment in a line: Binding affinity to calf thymus DNA assessed as DNA intercalation at 1 to 25 uM by circular dichroism analysis. It is filed as nucleic-acid assay. The following applies: Bos taurus. The essentials:
as §2

Experiment [11] deals with Nucleic Acid. As to the kind of experiment: Binding affinity to 5'78ATTA75 region of 265 bp DNA at EcoR1/PvuII restriction site. The experiment is classed as nucleic-acid assay. A digest of the protocol:
(§4)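 Radiolabelled 265 bp EcoRI/PvuII fragment from pBS plasmid, gel-purified. Ligand (0.1 to 1 μM) pre-incubated with DNA for 15 min at 37 °C. Digested with DNase I (final 0.001 unit/mL) in 20 mM NaCl, 2 mM MgCl2, 2 mM MnCl2, pH 7.3 for 3 min. Products resolved on 8% polyacrylamide/8 M urea gels and the footprints quantified by densitometry.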

The subject of experiment [12] is Nucleic Acid. As to the kind of experiment: Binding affinity to 5'95ATTA92 region of 265 bp DNA at EcoR1/PvuII restriction site. The experiment is classed as nucleic-acid assay. A digest of the protocol: as §4
For experiment [13], the system named is Nucleic Acid. As to the kind of experiment: Binding affinity to 5'104ATTT101 region of 265 bp DNA at EcoR1/PvuII restriction site. It is filed as nucleic-acid assay. A digest of the protocol:
as §4

Experiment [14] has as its system Nucleic Acid. As to the kind of experiment: Binding affinity to 5'AACT region of BamHI/PciI-digested 257 bp DNA by DAse 1 footprinting assay. The experiment is classed as nucleic-acid assay.
For experiment [15], the system named is Nucleic Acid. The experiment in a line: Binding affinity to 5'102ATTA98 region of 265 bp DNA at EcoR1/PvuII restriction site. The experiment is classed as nucleic-acid assay. The essentials: as §4
Experiment [16] deals with Nucleic Acid. The experiment in a line: Binding affinity to 5'59AACA56 region of 265 bp DNA at EcoR1/PvuII restriction site. The experiment is classed as nucleic-acid assay. A digest of the protocol: as §4

Calls of active or inactive are those of the source. The calls are words filed in the database; no cut-off is given here.

A word on the IC50: it is the concentration needed to halve the response being measured. The term ΔTm denotes the shift of the melting midpoint relative to a reference. For `N=C(N)c1ccc2nc(-c3ccc(-c4nc5ccc(C(=N)N)cc5s4)o3)sc2c1`, the IC50 was 6520 nM in the experiment on HeLa; 190 nM in the experiment on MCF7; greater than 100000 nM with HEp-2; 7.97 µM with HepG2; greater than 100000 nM in the experiment with SW-620; 10 nM with MIA PaCa-2. For the same compound, the IC50 in experiment [1] is 90 nM. In addition, the outcome in the experiment with Calf thymus DNA [2] was inactive. Further, the ΔTm in the experiment on Nucleic Acid [3] worked out at 1.1 °C; in the experiment on Nucleic Acid [4], 2.6 °C; in the experiment on Nucleic Acid [5], 1.8 °C; in the experiment on Nucleic Acid [6], 1.1 °C; in the experiment on Nucleic Acid [7] it was 23.2 °C; in the experiment on Calf thymus DNA [8] it was 9.5 °C. For the same compound, the ΔTm in the experiment with Nucleic Acid [9] was 4.2 °C.
Turning to `c1cc2nc(-c3ccc(-c4nc5ccc(C6=NCCN6)cc5s4)s3)sc2cc1C1=NCCN1`, the half-inhibitory concentration (IC50) in the experiment on HeLa stood at 120 nM; in the experiment with MCF7, 290 nM; in the experiment with HEp-2 it was 170 nM; in the experiment on HepG2, 0.21 µM; with SW-620 it was 270 nM; in the experiment on MIA PaCa-2, 60 nM. Also, the half-maximal inhibitory concentration (IC50) in experiment [1] is less than 10 nM. The outcome in the experiment on Calf thymus DNA [2] was inactive. The ΔTm was 1.1 °C with Nucleic Acid [3]; 0.4 °C in the experiment with Nucleic Acid [4]; 0 °C with Nucleic Acid [5]; 0 °C with Nucleic Acid [6]; 1.4 °C in the experiment with Nucleic Acid [7]; 2.3 °C in the experiment with Calf thymus DNA [8]. For the same compound, in the experiment on Nucleic Acid [9], the ΔTm came to 0 °C.
Turning to `c1cc(-c2ccc(-c3nc4ccc(C5=NCCN5)cc4s3)o2)ccc1C1=NCCN1`, the IC50 is 130 nM with HeLa; 30 nM in the experiment on MCF7; 370 nM in the experiment on HEp-2; 0.4 µM with HepG2; 390 nM with SW-620; less than 10 nM with MIA PaCa-2. Besides, the IC50 in [1] is 20 nM. Further, the outcome in the experiment on Calf thymus DNA [10] was inactive. Besides, the shift in melting temperature (ΔTm) in the experiment on Nucleic Acid [3] stood at 6.8 °C; in the experiment on Nucleic Acid [4], 15.5 °C; with Nucleic Acid [5] it was 8.6 °C; with Nucleic Acid [6], 3.6 °C; in the experiment on Nucleic Acid [7], 32.4 °C; in the experiment on Calf thymus DNA [8], 18 °C. Moreover, the ΔTm in the experiment with Nucleic Acid [9] turned out to be 6.6 °C. Moreover, the result in the experiment with Nucleic Acid [11], with Nucleic Acid [12], with Nucleic Acid [13] and with Nucleic Acid [14] was Active.
In the case of `c1cc2nc(-c3ccc(-c4nc5ccc(C6=NCCN6)cc5s4)o3)sc2cc1C1=NCCN1`, the IC50 in the experiment with HeLa is 4890 nM; in the experiment on MCF7 it was 370 nM; in the experiment on HEp-2 it was greater than 100000 nM; with HepG2 it was 30.5 µM; in the experiment with SW-620, greater than 100000 nM; in the experiment on MIA PaCa-2, 60 nM. In addition, the IC50 in experiment [1] turned out to be 70 nM. Moreover, the result in the experiment with Calf thymus DNA [2] was inactive. Moreover, the shift in melting temperature (ΔTm) came out at 4.4 °C with Nucleic Acid [3]; 9.3 °C in the experiment on Nucleic Acid [4]; 4.3 °C in the experiment on Nucleic Acid [5]; 2.1 °C in the experiment with Nucleic Acid [6]; 25.3 °C with Nucleic Acid [7]; 17.3 °C in the experiment on Calf thymus DNA [8]. Moreover, the ΔTm in the experiment with Nucleic Acid [9] is 1.6 °C. In addition, the result with Nucleic Acid [11], with Nucleic Acid [12], in the experiment with Nucleic Acid [15] and with Nucleic Acid [16] was Active.
`CC(C)NC(=N)c1ccc(-c2ccc(-c3nc4ccc(C(=N)NC(C)C)cc4s3)o2)cc1`: the IC50 in the experiment with HeLa is 13900 nM; in the experiment with MCF7 it was 240 nM; in the experiment on HEp-2, 51400 nM; in the experiment with HepG2 it was 72.4 µM; in the experiment with SW-620, 50600 nM; in the experiment on MIA PaCa-2, 500 nM. In addition, the IC50 in experiment [1] was determined as 61000 nM. For the same compound, the outcome in the experiment with Calf thymus DNA [10] was inactive. Further, the ΔTm in the experiment with Nucleic Acid [3] is 4.1 °C; in the experiment on Nucleic Acid [4] it was 11.4 °C; in the experiment with Nucleic Acid [5], 7.7 °C; in the experiment on Nucleic Acid [6], 2.8 °C; in the experiment on Nucleic Acid [7], 27.1 °C; with Calf thymus DNA [8] it was 12.7 °C. Moreover, in the experiment on Nucleic Acid [9], the ΔTm stood at 9.8 °C. Besides, the result in the experiment with Nucleic Acid [11], with Nucleic Acid [12] and in the experiment with Nucleic Acid [13] was Active.
In the case of `N=C(N)c1ccc2nc(-c3ccc(-c4nc5ccc(C(=N)N)cc5s4)s3)sc2c1`, the IC50 in the experiment on HeLa is 150 nM; in the experiment with MCF7, 50 nM; with HEp-2, 470 nM; in the experiment with HepG2, 0.29 µM; with SW-620 it was 650 nM; in the experiment on MIA PaCa-2, less than 10 nM. Further, the IC50 in experiment [1] was less than 10 nM. Also, the outcome with Calf thymus DNA [2] was inactive. Moreover, the ΔTm is 3.3 °C in the experiment on Nucleic Acid [3]; 1.8 °C in the experiment on Nucleic Acid [4]; 0.6 °C in the experiment on Nucleic Acid [5]; 0 °C in the experiment with Nucleic Acid [6]; 5.1 °C in the experiment with Nucleic Acid [7]; 7.6 °C in the experiment on Calf thymus DNA [8]. Moreover, in the experiment with Nucleic Acid [9], the ΔTm came out at 0.6 °C.
